Assay results as given in ChEMBL document CHEMBL1800057, “Discovery of dual inducible/neuronal nitric oxide synthase (iNOS/nNOS) inhibitor development candidate 4-((2-cyclobutyl-1H-imidazo[4,5-b]pyrazin-1-yl)methyl)-7,8-difluoroquinolin-2(1H)-one (KD7332) part 2: identification of a novel, potent, and selective series of benzimidazole-quinolinone …” (J Med Chem, 2010).

Columns and labels:
Mus musculus [1] = test: Inhibition of LPS-induced iNOS activation in BALB/c mouse assessed as plasma nitrate levels at 30 mg/kg administered via oral gavage before LPS challenge measured after 6 to 8 hrs using 2,3-diaminonaphthalene by fluorescence assay relative to control; type: functional
Method in brief: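 Male BALB/c mice dosed by oral gavage (90% PEG/5% Tween 80/5% PVP + 0.5% w/v CMC) immediately before LPS (10 mg/kg ip in 0.9% NaCl). Mice killed at 6 h. EDTA plasma analysed for nitrate and drug levels; nitrite measured by DAN fluorescence.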

[2] = target: T1, Nitric oxide synthase 3 (Homo sapiens) (UniProt P29474); test: Inhibition of human eNOS expressed in HEK293 cells assessed as inhibition A23187 induced nitric oxide production at 100 uM incubated for 24 hrs measured after 18 hrs of […] challenge using 2,3-diaminonaphthalene by fluorescence assay; type: cell-based
T1 sequence (whole entry): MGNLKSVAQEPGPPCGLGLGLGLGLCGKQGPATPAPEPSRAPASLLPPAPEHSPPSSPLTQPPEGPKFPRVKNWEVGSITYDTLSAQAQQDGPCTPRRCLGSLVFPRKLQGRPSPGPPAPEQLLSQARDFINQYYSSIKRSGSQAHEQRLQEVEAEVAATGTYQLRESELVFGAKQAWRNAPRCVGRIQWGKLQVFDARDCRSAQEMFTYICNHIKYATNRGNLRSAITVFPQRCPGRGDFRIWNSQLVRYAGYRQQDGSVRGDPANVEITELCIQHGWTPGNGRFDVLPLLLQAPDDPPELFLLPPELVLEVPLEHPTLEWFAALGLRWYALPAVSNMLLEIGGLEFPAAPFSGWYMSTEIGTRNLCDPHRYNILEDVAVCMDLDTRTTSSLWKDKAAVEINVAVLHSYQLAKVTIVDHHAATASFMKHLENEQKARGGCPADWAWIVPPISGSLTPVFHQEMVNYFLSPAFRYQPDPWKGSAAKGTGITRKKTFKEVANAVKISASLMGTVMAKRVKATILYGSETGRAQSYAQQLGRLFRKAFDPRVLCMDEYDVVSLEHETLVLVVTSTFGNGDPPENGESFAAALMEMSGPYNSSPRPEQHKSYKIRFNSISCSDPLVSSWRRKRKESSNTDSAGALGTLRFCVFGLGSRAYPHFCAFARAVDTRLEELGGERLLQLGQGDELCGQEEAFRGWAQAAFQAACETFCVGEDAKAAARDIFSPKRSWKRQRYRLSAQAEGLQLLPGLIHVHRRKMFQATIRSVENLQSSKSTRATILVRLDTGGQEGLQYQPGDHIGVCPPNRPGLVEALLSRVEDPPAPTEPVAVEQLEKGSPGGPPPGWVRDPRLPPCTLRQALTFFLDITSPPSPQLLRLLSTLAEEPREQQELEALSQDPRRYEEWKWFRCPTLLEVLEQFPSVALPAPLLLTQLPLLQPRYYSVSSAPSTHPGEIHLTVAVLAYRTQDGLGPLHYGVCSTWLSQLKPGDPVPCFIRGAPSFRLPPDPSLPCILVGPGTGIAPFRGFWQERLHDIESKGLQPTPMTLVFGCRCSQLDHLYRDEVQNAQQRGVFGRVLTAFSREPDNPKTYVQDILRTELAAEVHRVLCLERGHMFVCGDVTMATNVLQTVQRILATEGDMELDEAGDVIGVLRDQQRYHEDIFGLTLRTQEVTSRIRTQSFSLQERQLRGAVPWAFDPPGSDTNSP

Homo sapiens = species on record: Homo sapiens; test: Ratio of IC50 for human nNOS to EC50 for human iNOS
Mus musculus [3] = test: Neurotoxicity in C57Bl/6j mouse assessed as inability to maintain equilibrium on rotarod up to 1000 mg/kg, po determined 1 to 3 hrs postdose by rotarod test; type: toxicity, organism-based; parameters: dose 1000 mg/kg, route oral; details: in vivo
Method in brief: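 Male C57Bl/6j mice were acclimated to the rotarod at 4 rpm, then given two training sessions on an accelerating rod (4-40 rpm over 300 s). Only mice with latencies >60 s were kept. After oral dosing, latency to fall from the accelerating rod was recorded at 1, 2 and 3 h.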

Brain = test: Drug uptake in rat brain by microdialysis relative to compound plasma level; type: ADME, tissue-based; details: in vivo
Mus musculus [4] = test: Antinociceptive activity against formalin-induced pain in mouse assessed as attenuation of nocifensive phase 2 behaviors during phase 2 (25 to 45 mins post formalin injection) administered via oral gavage 30 mins before to formalin challenge; type: functional
Method in brief: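 Mice were given compound by oral gavage in PEG/Tween 80/PVP + CMC vehicle 30 min before 20 μL of 5% formalin was injected into the left hind paw. Paw flinching, licking and biting were timed in 5 min bins by a single observer. Read-out was time in nociceptive behaviour at 25-45 min. Mean ± SE, n = 5-6, one-way ANOVA with post hoc tests.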

Cytochrome P450 2C19 = Cytochrome P450 2C19 (Homo sapiens, UniProt P33261); test: Inhibition of human CYP2C19 at >38 uM; type: ADME
Chain of Cytochrome P450 2C19 (P33261 whole entry): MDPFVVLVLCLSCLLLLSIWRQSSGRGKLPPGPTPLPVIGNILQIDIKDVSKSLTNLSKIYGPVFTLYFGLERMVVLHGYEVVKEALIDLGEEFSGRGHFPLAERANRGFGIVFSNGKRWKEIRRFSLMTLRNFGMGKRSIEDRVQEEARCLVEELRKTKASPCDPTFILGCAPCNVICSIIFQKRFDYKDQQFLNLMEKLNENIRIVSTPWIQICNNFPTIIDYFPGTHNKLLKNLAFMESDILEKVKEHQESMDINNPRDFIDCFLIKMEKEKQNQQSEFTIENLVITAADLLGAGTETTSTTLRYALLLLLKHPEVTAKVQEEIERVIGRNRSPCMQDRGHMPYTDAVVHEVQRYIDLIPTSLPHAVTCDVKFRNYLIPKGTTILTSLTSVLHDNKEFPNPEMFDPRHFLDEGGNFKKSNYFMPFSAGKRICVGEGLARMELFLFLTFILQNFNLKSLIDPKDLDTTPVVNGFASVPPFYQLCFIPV

SMILES | inhibition in vivo at 30 mg/kg (Mus musculus [1]) [%] | inhibition [2] [%] | Ratio EC50 (Homo sapiens) | Activity (Mus musculus [3]) | Drug uptake (Brain) [%] | ED50 (Mus musculus [4]) [mg/kg] | inhibition (INH) (Cytochrome P450 2C19) [%]
CC(C)Cc1nc2ccccc2n1Cc1cc(=O)[nH]c2c(F)c(F)ccc12 | 85 | < 50 | 1.8 | – | – | – | –
O=c1cc(Cn2c(C3CCC3)nc3nccnc32)c2ccc(F)c(F)c2[nH]1 | – | – | – | Non-toxic | 2 | 13 | < 50
